Screening data: PubChem BioAssay, several laboratories
UBC9 SUMO inh: blocks human SUMOylation mediated by UBC9; AID 2006; actives 0.36% (n = 290,000); HTRF SUMOylation assay, SAE1/SAE2 + UBC9, in vitro; P63279; inhibition, % at 35 µM; in the data active means inhibition above about 50%, passing the limit was not always enough
PfM18AAP inh: blocks P. falciparum M18 aspartyl aminopeptidase | recombinant PfM18AAP, H-Glu-NHMec fluorogenic cleavage | inhibition, % at 7.35 µM | actives 1.2% (n = 290,000) | AID 1822;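 active means inhibition above the campaign mean inhibition over all tested compounds plus 3 SD, cut at about 28% in these data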
PfGluPho inh: PfG6PD (Plasmodium falciparum) enzyme inhibition; PfGluPho enzyme, NADPH resazurin-diaphorase fluorescence; inhibition, % at 20 µM; actives 0.78% (n = 350,000); AID 504690;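 active means inhibition reaching at least a set limit at 20 µM in the primary screen, cut at about 59% in these data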
HKDC1 inh: HKDC1 (human) hexokinase inhibition | Q2TB90 | recombinant HKDC1, G6PDH/diaphorase resazurin coupled fluorescence | inhibition, % at 20 µM | actives 0.16% (n = 340,000);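 active means inhibition above about 35% when tested at 20 µM, limit read from the data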
Target sequence (Q2TB90 whole entry, looked up): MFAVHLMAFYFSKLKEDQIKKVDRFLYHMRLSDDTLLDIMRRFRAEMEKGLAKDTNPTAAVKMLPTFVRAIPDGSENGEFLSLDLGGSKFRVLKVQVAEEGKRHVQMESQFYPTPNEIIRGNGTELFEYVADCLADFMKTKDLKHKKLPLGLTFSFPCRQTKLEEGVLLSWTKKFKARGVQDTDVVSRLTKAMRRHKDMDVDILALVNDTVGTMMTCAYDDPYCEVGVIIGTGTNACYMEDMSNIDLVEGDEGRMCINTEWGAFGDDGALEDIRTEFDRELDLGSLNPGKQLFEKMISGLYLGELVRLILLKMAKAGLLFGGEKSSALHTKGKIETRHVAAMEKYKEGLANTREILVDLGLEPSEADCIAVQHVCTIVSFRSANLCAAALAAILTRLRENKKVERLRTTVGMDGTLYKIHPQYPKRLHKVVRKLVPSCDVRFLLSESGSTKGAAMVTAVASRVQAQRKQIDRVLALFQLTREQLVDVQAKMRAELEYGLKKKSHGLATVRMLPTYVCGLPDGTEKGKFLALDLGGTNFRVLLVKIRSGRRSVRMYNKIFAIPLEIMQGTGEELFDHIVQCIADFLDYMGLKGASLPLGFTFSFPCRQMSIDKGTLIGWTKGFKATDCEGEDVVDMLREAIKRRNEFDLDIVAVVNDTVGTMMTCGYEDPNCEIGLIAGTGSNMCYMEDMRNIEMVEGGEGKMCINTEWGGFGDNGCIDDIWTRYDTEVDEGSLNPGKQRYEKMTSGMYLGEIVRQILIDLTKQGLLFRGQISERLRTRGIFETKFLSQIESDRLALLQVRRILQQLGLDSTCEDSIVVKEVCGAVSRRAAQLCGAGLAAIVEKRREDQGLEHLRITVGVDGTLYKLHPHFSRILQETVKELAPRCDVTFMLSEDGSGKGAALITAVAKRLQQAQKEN
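Test system: recombinant HKDC1 (HK5) hexokinase enzyme, produced in-house / Doses: 20 µM test compound, 1% DMSO / Timing: 90 min, room temperature / Detection: G6PDH/diaphorase-coupled fluorescence, 1 mM NADP, 100 µM resazurin, 525/613 nm / Control set: DMSO wells with and without enzyme mix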
APOBEC3A inh: inhibitors of human APOBEC3A DNA deaminase | inhibition, % at 20 µM | recombinant A3A, FAM/TAMRA ssDNA deamination fluorescence | P31941 | actives 0.41% (n = 330,000);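 active means at least 40% inhibition at 20 µM here, with at most 30% in a related deaminase screen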
APOBEC3G inh: APOBEC3G (human) deaminase inhibition; actives 0.28% (n = 330,000); Q9HC16; inhibition, % at 20 µM; recombinant A3G, ssDNA deamination FAM/TAMRA fluorescence; AID 493012;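 active means inhibition of at least 40% at 20 µM, with no more than 30% in the related APOBEC3A deaminase screen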
APOBEC3G confirm: APOBEC3G (human) deaminase inhibition, confirmed | AID 493152 | shares compounds with APOBEC3G inh | recombinant A3G ssDNA deaminase, UDG/FAM-TAMRA fluorescence | inhibition, % at 20 µM | actives 72% (n = 890);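 active means inhibition reaching a set limit in any replicate at 20 µM, the limit being 80% of the first screen's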
UDG ctr A3G: E. coli UDG inhibition in APOBEC3G counter-screen. shares compounds with APOBEC3G inh. UDG counterscreen, FAM/TAMRA oligo fluorescence. inhibition, % at 20 µM. 710 tested, under 10 active;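 active means compounds giving 40% or more inhibition at 20 µM in any one of the three replicates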;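 further: inhibitors lower the FAM signal released by uracil excision and alkaline cleavage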
PfG6PD confirm: PfG6PD inhibition, single-dose confirmed | inhibition, % at 20 µM | shares compounds with PfGluPho inh | actives 34% (n = 2,400) | AID 504753 | recombinant PfGluPho, NADPH-diaphorase-resazurin fluorescence;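 active means inhibition of at least 50% at 20 µM in any single replicate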
Each line names hits and unclear results; the compound was inactive in the other large screens (follow-up assays come after a bar, where shown). Only some compounds are listed: those with a hit (about 2.4% of all), similar ones and a draw of the others.

S=c1[nH]nc(-c2cccc(Cl)c2)n1Cc1ccccc1	none
O=C(Cc1cccc2ccccc12)NN1C(=O)CSC1=S	none
O=C(CSc1ccc([N+](=O)[O-])cc1)Nc1cccc(S(=O)(=O)Nc2ccccc2F)c1	APOBEC3G inh 44 | APOBEC3G confirm 23 | UDG ctr A3G inactive
COc1cccc(CN2CCN(Cc3[nH]c4ccccc4c3C)CC2CCO)c1 (stereo unspecified)	APOBEC3G inh 51 | APOBEC3G confirm inactive | UDG ctr A3G inactive
Nc1ncnc2c1ncn2C1OC(COP(=O)(O)O)C(O)C1O (stereo unspecified)	none (no result: UBC9 SUMO inh)
CC(=O)C1=C(C)NC(=O)NC1c1cc(Br)ccc1OCC(N)=O (stereo unspecified)	none
O=C(CC1Sc2ncnn2C1=O)Nc1ccc(Br)cc1 (stereo unspecified)	PfM18AAP inh 37, APOBEC3G inh 41 | APOBEC3G confirm 70 | UDG ctr A3G inactive
COc1cc(/C=C/CO)ccc1O[C@@H]1O[C@H](CO)[C@@H](O)[C@H](O)[C@H]1O	none (no result: UBC9 SUMO inh, PfM18AAP inh)
CCc1n[nH]c(=S)n1/N=C/c1c(O)ccc2ccccc12	APOBEC3G inh 52 | APOBEC3G confirm 75 | UDG ctr A3G inactive
CC1CCc2nn(CC(=O)NCc3ccco3)cc2C1 (stereo unspecified)	none
COc1ccc(S(=O)(=O)NC2CC(C)(C)NC(C)(C)C2)c(C)c1C	none (no result: PfGluPho inh, HKDC1 inh)
CC(/C=N/n1c(-c2cc(C)[nH]n2)n[nH]c1=S)=C\c1ccccc1	APOBEC3G inh 44 | APOBEC3G confirm inactive
CC1CCN(C(=O)Cn2ncc3c4ccccc4n(C)c3c2=O)CC1	none
C=C(C)Cn1c(-c2cccc([N+](=O)[O-])c2)n[nH]c1=S	APOBEC3G inh 44 | APOBEC3G confirm 75 | UDG ctr A3G inactive
CCC(=O)NC(=S)NNC(=O)c1ccccc1[N+](=O)[O-]	APOBEC3G inh 61 | APOBEC3G confirm inactive | UDG ctr A3G inactive
COc1ccc(NC(=O)CC(NCCc2ccccc2)C(=O)O)c(OC)c1 (stereo unspecified)	none
Cc1ccnc2ccc(P(=O)(c3ccccc3)c3ccccc3)cc12	none (no result: PfGluPho inh, HKDC1 inh, APOBEC3A inh, APOBEC3G inh)
COc1ccc(OC)c(/C=N/n2c(-c3n[nH]c4c3CCC4)n[nH]c2=S)c1	APOBEC3G inh 42 | APOBEC3G confirm 83 | UDG ctr A3G inactive
O=[N+]([O-])c1ccc(/C=N/N2CCN(c3ccncc3S(=O)(=O)N3CCCCC3)CC2)cc1	none
Cn1c(-c2cc(Br)ccc2O)n[nH]c1=S	APOBEC3G inh 48 | APOBEC3G confirm 83 | UDG ctr A3G inactive
C=CCn1c(OCc2ccccc2)n[nH]c1=S	APOBEC3G inh 41 | APOBEC3G confirm 67 | UDG ctr A3G inactive
COc1ccc(NC(=O)N(Cc2cc3cc(OC)ccc3[nH]c2=O)CC2CCCO2)cc1 (stereo unspecified)	none
c1ccc(-c2nn3c(Cn4nnc5ccccc54)nnc3s2)cc1	PfGluPho inh 75, APOBEC3G inh 46 | APOBEC3G confirm 41 | UDG ctr A3G inactive | PfG6PD confirm inactive
c1ccc(-c2nn3c(Cn4cnc5ccccc54)nnc3s2)cc1	PfGluPho inh 64, APOBEC3G inh 49 | APOBEC3G confirm 43 | UDG ctr A3G inactive | PfG6PD confirm inactive
O=C(Nc1nnc(COc2ccc(Cl)cc2)s1)c1ccco1	PfGluPho inh 66, APOBEC3G inh 71 | APOBEC3G confirm 43 | UDG ctr A3G inactive | PfG6PD confirm inactive
Cc1ccc(C2(C)NC(=O)N(CC(=O)Nc3nc(-c4ccccn4)cs3)C2=O)cc1 (stereo unspecified)	PfGluPho inh 72, APOBEC3G inh 56 (no result: UBC9 SUMO inh, PfM18AAP inh) | APOBEC3G confirm 67 | UDG ctr A3G inactive | PfG6PD confirm inactive
CCn1c(SCc2nc3ccccc3nc2C)nnc1-c1cccs1	none
S=c1[nH]c2cc(Br)cnc2[nH]1	APOBEC3G inh 56 | APOBEC3G confirm 68 | UDG ctr A3G inactive
Nc1nc2cc(S(=O)(=O)N3CCOCC3)ccc2o1	PfGluPho inh 69, APOBEC3G inh 46 (no result: UBC9 SUMO inh, PfM18AAP inh) | APOBEC3G confirm 43 | UDG ctr A3G inactive | PfG6PD confirm inactive
c1ccc2c(c1)ncn2Cc1nnc2sc(-c3ccncc3)nn12	none
C=CCn1c(-c2cccc(Cl)c2)n[nH]c1=S	APOBEC3G inh 49 | APOBEC3G confirm 86 | UDG ctr A3G inactive
Cc1cc(C(=O)OCC(=O)NC2CCCC(C)C2C)c(C)o1 (stereo unspecified)	none (no result: UBC9 SUMO inh, PfM18AAP inh)
O=C(Nc1ccc2c(c1)OCCO2)Nc1ccc2c(c1)OCO2	none
CCN(CC)S(=O)(=O)c1cccc(-c2n[nH]c(=S)n2C)c1	APOBEC3G inh 46 | APOBEC3G confirm 69 | UDG ctr A3G inactive
CN1C(=O)C(C)(C)c2cc(S(=O)(=O)N3CCCC(C(=O)NCc4ccc(Cl)cc4)C3)ccc21 (stereo unspecified)	none
Cc1[nH]c2ccccc2c1/C=N/NC(=O)c1cccc([N+](=O)[O-])c1	none
Cc1cc(NC(=S)Nc2ccccc2)ccc1Br	none
Cc1c(/C=C/C(=O)c2ccccc2)cnn1C	none
COc1ccc(/C=N/n2c(-c3cc(C)[nH]n3)n[nH]c2=S)cc1	APOBEC3G inh 46 | APOBEC3G confirm 91 | UDG ctr A3G inactive
Cc1ccc(NC(=O)c2sc3ncn(CC(=O)N4CCN(c5ccccn5)CC4)c(=O)c3c2C)cc1F	none
COc1ccc(-c2nnc3sc(-c4ccccc4OC)nn23)cc1	none (no result: PfM18AAP inh)
COC(=O)C1=C(C(=O)OC)SC2(S1)C(C(=O)OC)=C(C(=O)OC)SC1=C2c2cc(C)ccc2NC1(C)C	PfM18AAP inh 29, PfGluPho inh 72, APOBEC3G inh 45 | APOBEC3G confirm 40 | UDG ctr A3G inactive | PfG6PD confirm inactive
COc1cccc2cc(-c3n[nH]c(=S)n3C)oc12	APOBEC3G inh 54 | APOBEC3G confirm 80 | UDG ctr A3G inactive
COc1cnc(NS(=O)(=O)c2ccc(N)cc2)nc1	APOBEC3G inh 50 | APOBEC3G confirm 20 | UDG ctr A3G inactive
O=C(Cc1ccc(S(=O)(=O)N2CCCC2)s1)N1CCN(c2ccccc2)CC1	none
COc1ccc(-c2n[nH]c(=S)n2/N=C/c2cccn2C)cc1	none
CCc1nn(CCCC(=O)N2CCN(c3ccc(OC)cc3)CC2)c(=O)c2cc3occc3n12	none
CCC(CC)c1nnc(NC(=O)COc2ccc3c(c2)OCO3)s1	PfM18AAP inh 30, APOBEC3G inh 45 | APOBEC3G confirm 47 | UDG ctr A3G inactive
COc1cc(C(=S)N2CCN(c3cccc(Cl)c3)CC2)ccc1O	APOBEC3G inh 50 | APOBEC3G confirm 40 | UDG ctr A3G inactive | PfG6PD confirm inactive
COc1cccc(NC(=O)c2cccc(NC(=O)c3ccco3)c2)c1	none (no result: UBC9 SUMO inh, PfM18AAP inh, HKDC1 inh, APOBEC3A inh, APOBEC3G inh)
CCOC(=O)c1cc(C)[nH]c(=S)c1C#N	PfGluPho inh 74, APOBEC3G inh 63 | APOBEC3G confirm 82 | UDG ctr A3G inactive | PfG6PD confirm inactive
O=C(OCC(=O)N(CCc1ccccc1)Cc1ccccc1)c1ccccc1O	none (no result: UBC9 SUMO inh, PfM18AAP inh)
COCCNC(=O)c1cccc(OC2CCN(Cc3ccc(C(=O)OC)cc3)CC2)c1	none
Cc1cc(OCC(=O)N(C)c2ccccc2)cc2c1C(=O)CC(C)(C)O2	APOBEC3G inh 59 | APOBEC3G confirm inactive
O=C(Cc1c(F)cccc1Cl)Nc1cc(S(=O)(=O)N2CCCCC2)ccc1N1CCOCC1	none
COc1ccc(N2C(=O)N(Cc3ccc(C)cc3)c3ccccc3S2(=O)=O)cc1	APOBEC3G inh 47 | APOBEC3G confirm inactive
